Laboratory results reported in paper PMC2233693 (The Journal of General Physiology, 2000).
Where a chain is given by its changes, count along the chain named. Read-outs that look alike come from different tables or passages of the source.

How the values were obtained:
Type in all cases: biochemical
[1] = target: T1, wild-type bovine olfactory CNG channel (α3 subunit) (Bos taurus, UniProt Q03041); assay: Blockage of macroscopic current by internal Ca2+, inside-out patches; settings: read-out: K i for internal Ca2+ blockage, +80 mV, 1 mM cGMP, average
T1 sequence (Q03041 1-663): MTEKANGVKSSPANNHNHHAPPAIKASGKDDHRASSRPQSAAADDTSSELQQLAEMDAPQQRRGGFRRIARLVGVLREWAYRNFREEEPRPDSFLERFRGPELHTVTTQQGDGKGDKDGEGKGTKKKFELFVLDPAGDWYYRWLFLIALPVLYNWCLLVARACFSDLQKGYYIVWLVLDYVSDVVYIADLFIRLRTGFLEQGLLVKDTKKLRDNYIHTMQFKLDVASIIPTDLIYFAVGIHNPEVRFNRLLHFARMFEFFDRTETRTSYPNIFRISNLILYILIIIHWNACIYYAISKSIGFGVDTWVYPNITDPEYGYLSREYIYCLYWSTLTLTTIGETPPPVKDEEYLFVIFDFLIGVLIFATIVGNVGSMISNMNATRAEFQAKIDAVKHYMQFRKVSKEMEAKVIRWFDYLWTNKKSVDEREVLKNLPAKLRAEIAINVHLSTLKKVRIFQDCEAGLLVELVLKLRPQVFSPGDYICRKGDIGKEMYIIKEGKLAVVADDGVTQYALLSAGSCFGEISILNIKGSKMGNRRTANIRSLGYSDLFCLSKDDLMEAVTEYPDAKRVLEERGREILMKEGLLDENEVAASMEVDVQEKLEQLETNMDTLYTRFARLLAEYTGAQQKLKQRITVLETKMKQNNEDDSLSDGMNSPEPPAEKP

[2] = target: T1, wild-type bovine olfactory CNG channel (α3 subunit); assay: External Ca2+ blockage of single-channel current, outside-out patches; settings: for effect on single-channel current: 5 μM cGMP; for n (single-channel Ca2+ blockage): Fig. 7 patch
In short: (§1)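 Outside-out oocyte patches with cGMP in the pipette (wild-type 5 μM, E340G 1 mM) and increasing external Ca2+. Single-channel currents at +80 and −80 mV, filtered at 2 kHz, sampled at 10 kHz. Amplitudes from all-points histograms (30 s) fitted with summed Gaussians, normalised to divalent-free current, Hill-fitted for Ki and n. Two further patches per channel type.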

[3] = target: T2, E340G mutant bovine olfactory CNG channel (Bos taurus, UniProt Q03041, E340G); assay: as above; settings: for n (single-channel Ca2+ blockage): Fig. 7 patch
T2 sequence (Q03041 1-663 E340G): T1 sequence (Q03041 1-663) with E340G
In short: as §1

[4] = target: T3, E340D mutant bovine olfactory CNG channel (Bos taurus, UniProt Q03041, E340D)
T3 sequence (Q03041 1-663 E340D): T1 sequence (Q03041 1-663) with E340D

[5] = target: T1, wild-type bovine olfactory CNG channel (α3 subunit); settings: cGMP

Ki [1] [µM]	effect on single-channel current ([2]; 50 μM external Ca2+, −80 mV)	effect on single-channel current ([2]; 1 mM external Ca2+, −80 mV)	n (single-channel Ca2+ blockage) ([2]; +80 mV)	n (single-channel Ca2+ blockage) ([2]; −80 mV)	effect on single-channel amplitude ([3]; 1 or even 10 mM external Ca2+, 1 mM cGMP)	n (single-channel Ca2+ blockage) ([3]; +80 mV)	n (single-channel Ca2+ blockage) ([3]; −80 mV)	n(−80 mV), Hill coefficient ([4]; cGMP)	I(−80 mV)/I(+80 mV) ([4]; cGMP-gated current)	EC50 ([4]; read-out: K 1/2, cGMP, +80 mV) [µM]	EC50 ([4]; read-out: K 1/2, cGMP, −80 mV) [µM]	EC50 ([4]; read-out: K 1/2,cG, −80 mV, single patch, Fig. 1 fit) [µM]	n cG ([4]; −80 mV, single patch, Fig. 1 fit)	P max (+80 mV) [5]	P max (−80 mV) [5]	L, equilibrium gating constant ([5]; allosteric model fit, mean ± SD)	SMILES
1000 ± 700	partial blockage	no current was detected	1	1.1	only slightly reduced	0.7	0.8										[Ca+2] [Ca^2+]
								2.6 ± 0.4	1.30 ± 0.10	4.8 ± 1.1	4.9 ± 1.1	4.5	2.7	0.993 ± 0.004	0.996 ± 0.001	334 ± 82	Nc1nc2c(ncn2[C@@H]2O[C@@H]3COP(=O)(O)O[C@H]3[C@H]2O)c(=O)[nH]1 [cGMP]
